Results on 8 molecules are retold here after ChEMBL document CHEMBL4138085, “Design, synthesis and antimicrobial evaluation of novel benzimidazole-incorporated sulfonamide analogues” (Eur J Med Chem, 2017).

In brackets after ≈: the same amount, converted by molar mass.

One assay relates to Saccharomyces cerevisiae. Put plainly: Antifungal activity against Saccharomyces cerevisiae after 24 hrs by NCCLS two fold broth microdilution method. It is filed as functional. In a few lines: (§1)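 Two-fold serial microdilution following NCCLS. A spore suspension in sterile distilled water was prepared from one-day-old cultures grown on Sabouraud agar and adjusted to a final 1–5 × 10^3 spores/mL. DMSO stocks were diluted in RPMI 1640 to eleven concentrations (0.5–512 µg/mL), inoculated and held at 35 °C for 24 h. Growth was read visually and spectrophotometrically, MIC was the lowest concentration with complete inhibition, and runs were in triplicate.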
(In broth dilution the organism is exposed to a series of concentrations in liquid medium.)

Assay [1] deals with Staphylococcus aureus. Nature of the assay: Antibacterial activity against methicillin-resistant Staphylococcus aureus N315 after 24 hrs by NCCLS two fold broth microdilution method. The format is functional. Particulars: N315, 24 h. In a few lines: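 Two-fold serial broth microdilution per NCCLS. Chloromycin and norfloxacin as reference drugs; DMSO with inoculum, no drug, as solvent control. Incubation 37 °C for 24 h. Growth read visually and spectrophotometrically. MIC is the lowest concentration completely inhibiting growth; triplicate.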

A further assay concerns Micrococcus luteus. Nature of the assay: Antibacterial activity against Micrococcus luteus ATCC 4698 after 24 hrs by NCCLS two fold broth microdilution method. The format is functional. Particulars: NCTC 2665, 24 h. In a few lines:
(§2)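 Two-fold serial broth microdilution in 96-well plates following NCCLS. Compounds were dissolved in DMSO as stocks, then diluted in Mueller–Hinton broth to final concentrations of 0.5–512 µg/mL. Plates were inoculated and incubated at 37 °C for 24 h, with growth read visually and spectrophotometrically. MIC was taken as the lowest concentration giving complete growth inhibition. Run in triplicate, with a DMSO-plus-inoculum solvent control.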

For a further assay, the system named is Bacillus. Put plainly: Antibacterial activity against Bacillus proteus ATCC 13315 after 24 hrs by NCCLS two fold broth microdilution method. The format is functional. Particulars: ATCC 13315, 24 h. In a few lines: as §2
For another assay, the system named is Pseudomonas aeruginosa. Put plainly: Antibacterial activity against Pseudomonas aeruginosa ATCC 27853 after 24 hrs by NCCLS two fold broth microdilution method. Particulars: ATCC 27853, 24 h. The format is functional. An outline of the steps:
(§3)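 Two-fold serial broth microdilution in 96-well plates following NCCLS. Plates were inoculated and incubated at 37 °C for 24 h, with growth read visually and spectrophotometrically. MIC was taken as the lowest concentration giving complete growth inhibition. Run in triplicate, with a DMSO-plus-inoculum solvent control.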

For another assay, the system named is Salmonella typhi. Put plainly: Antibacterial activity against Bacillus typhi after 24 hrs by NCCLS two fold broth microdilution method. The format is functional, Salmonella enterica subsp. enterica serovar Typhi. Particulars: Salmonella enterica. An outline of the steps:
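Two-fold serial broth microdilution per NCCLS. DMSO stocks diluted in Mueller–Hinton broth to 512, 256, 128, 64, 32, 16, 8, 4, 2, 1, 0.5 µg/mL. Chloromycin and norfloxacin as reference drugs; DMSO with inoculum, no drug, as solvent control. Incubation 37 °C for 24 h. Growth read visually and spectrophotometrically. MIC is the lowest concentration completely inhibiting growth; triplicate.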

For another assay, the system named is Pichia norvegensis. Put plainly: Antifungal activity against Candida mycoderma after 24 hrs by NCCLS two fold broth microdilution method. The format is functional.
Assay [2] relates to Staphylococcus aureus. Put plainly: Antibacterial activity against Staphylococcus aureus ATCC 25923 after 24 hrs by NCCLS two fold broth microdilution method. It is filed as functional. Particulars: ATCC 25923, 24 h. In a few lines:
as §2

In another assay the test system is Escherichia coli. Nature of the assay: Antibacterial activity against Escherichia coli ATCC 8099 after 24 hrs by NCCLS two fold broth microdilution method. It is filed as functional. Particulars: ATCC 8099, 24 h. An outline of the steps: as §3
A further assay has as its system Bacillus subtilis. Nature of the assay: Antibacterial activity against Bacillus subtilis ATCC 21216 after 24 hrs by NCCLS two fold broth microdilution method. The format is functional. Particulars: ATCC 21216, 24 h. In a few lines: as §2
Another assay relates to Candida albicans. Put plainly: Antifungal activity against Candida albicans ATCC 76615 after 24 hrs by NCCLS two fold broth microdilution method. It is filed as functional. Particulars: ATCC 76615, 24 h. An outline of the steps: as §1
The subject of the next assay is Cyberlindnera jadinii. Nature of the assay: Antifungal activity against Candida utilis after 24 hrs by NCCLS two fold broth microdilution method. Particulars: Williopsis jadinii. It is filed as functional. An outline of the steps: as §1
The test system of a further assay is Aspergillus flavus. Put plainly: Antifungal activity against Aspergillus flavus after 24 hrs by NCCLS two fold broth microdilution method. It is filed as functional. In a few lines: as §1

Regarding `CCCCCCCn1c(CS(=O)(=O)c2ccc(NC(C)=O)cc2)nc2ccccc21`, the MIC (usually the smallest concentration in the dilution series that meets the test's criterion for growth inhibition) against Saccharomyces cerevisiae was 512 µg/mL (≈ 1200 µM); in the assay with Staphylococcus aureus [1], 512 µg/mL (≈ 1200 µM); in the assay with Micrococcus luteus, 512 µg/mL (≈ 1200 µM); in the assay with Bacillus, 256 µg/mL (≈ 599 µM); against Pseudomonas aeruginosa, 512 µg/mL (≈ 1200 µM); in the assay on Salmonella typhi it was 512 µg/mL (≈ 1200 µM). The MIC against Pichia norvegensis is 512 µg/mL (≈ 1200 µM); in the assay on Staphylococcus aureus [2], 8 µg/mL (≈ 18.7 µM); against Escherichia coli, 64 µg/mL (≈ 150 µM); against Bacillus subtilis it was 256 µg/mL (≈ 599 µM); against Candida albicans it was 512 µg/mL (≈ 1200 µM); with Cyberlindnera jadinii, 128 µg/mL (≈ 299 µM). For the same molecule, the MIC with Aspergillus flavus is 256 µg/mL (≈ 599 µM).
In the case of `Nc1ccc(S(=O)(=O)Cc2nc3ccccc3n2Cc2ccc(Cl)cc2)cc1`, the MIC came to 64 µg/mL (≈ 155 µM) in the assay with Saccharomyces cerevisiae; 256 µg/mL (≈ 621 µM) in the assay on Staphylococcus aureus [1]; 8 µg/mL (≈ 19.4 µM) against Micrococcus luteus; 256 µg/mL (≈ 621 µM) with Bacillus; 256 µg/mL (≈ 621 µM) in the assay with Pseudomonas aeruginosa; 512 µg/mL (≈ 1240 µM) against Salmonella typhi. The MIC in the assay with Pichia norvegensis was 16 µg/mL (≈ 38.8 µM); with Staphylococcus aureus [2], 256 µg/mL (≈ 621 µM); in the assay with Escherichia coli it was 64 µg/mL (≈ 155 µM); against Bacillus subtilis it was 8 µg/mL (≈ 19.4 µM); against Candida albicans, 256 µg/mL (≈ 621 µM); in the assay on Cyberlindnera jadinii, 32 µg/mL (≈ 77.7 µM). Moreover, the MIC with Aspergillus flavus was 128 µg/mL (≈ 311 µM).
With `CCCCCCCCn1c(CS(=O)(=O)c2ccc(NC(C)=O)cc2)nc2ccccc21`, the MIC in the assay on Saccharomyces cerevisiae was 8 µg/mL (≈ 18.1 µM); with Staphylococcus aureus [1], 512 µg/mL (≈ 1160 µM); against Micrococcus luteus, 256 µg/mL (≈ 580 µM); in the assay on Bacillus, 256 µg/mL (≈ 580 µM); against Pseudomonas aeruginosa, 256 µg/mL (≈ 580 µM); against Salmonella typhi, 512 µg/mL (≈ 1160 µM). Moreover, the MIC against Pichia norvegensis worked out at 512 µg/mL (≈ 1160 µM); against Staphylococcus aureus [2], 64 µg/mL (≈ 145 µM); with Escherichia coli, 512 µg/mL (≈ 1160 µM); with Bacillus subtilis, 128 µg/mL (≈ 290 µM); against Candida albicans, 512 µg/mL (≈ 1160 µM); against Cyberlindnera jadinii it was 512 µg/mL (≈ 1160 µM). In the assay with Aspergillus flavus, the MIC was found to be 512 µg/mL (≈ 1160 µM).
Consider `CCCCCCn1c(CS(=O)(=O)c2ccc(N)cc2)nc2ccccc21`, for which the MIC in the assay on Saccharomyces cerevisiae is 512 µg/mL (≈ 1380 µM); in the assay with Staphylococcus aureus [1] it was 512 µg/mL (≈ 1380 µM); in the assay on Micrococcus luteus it was 512 µg/mL (≈ 1380 µM); in the assay on Bacillus, 256 µg/mL (≈ 689 µM); in the assay on Pseudomonas aeruginosa it was 128 µg/mL (≈ 345 µM); in the assay on Salmonella typhi, 512 µg/mL (≈ 1380 µM). The MIC against Pichia norvegensis was determined as 512 µg/mL (≈ 1380 µM); in the assay on Staphylococcus aureus [2], 128 µg/mL (≈ 345 µM); with Escherichia coli it was 512 µg/mL (≈ 1380 µM); with Bacillus subtilis, 512 µg/mL (≈ 1380 µM); with Candida albicans, 512 µg/mL (≈ 1380 µM); in the assay with Cyberlindnera jadinii it was 512 µg/mL (≈ 1380 µM). The same molecule registered an MIC against Aspergillus flavus of 512 µg/mL (≈ 1380 µM).
`CCCCCCCCCCCCn1c(CS(=O)(=O)c2ccc(N)cc2)nc2ccccc21`: the MIC in the assay on Saccharomyces cerevisiae was 256 µg/mL (≈ 562 µM); in the assay with Staphylococcus aureus [1], 512 µg/mL (≈ 1120 µM); in the assay with Micrococcus luteus, 256 µg/mL (≈ 562 µM); in the assay on Bacillus, 512 µg/mL (≈ 1120 µM); against Pseudomonas aeruginosa, 512 µg/mL (≈ 1120 µM); against Salmonella typhi it was 512 µg/mL (≈ 1120 µM). Also, the MIC with Pichia norvegensis, against Staphylococcus aureus [2], with Escherichia coli, in the assay on Bacillus subtilis, against Candida albicans and against Cyberlindnera jadinii was 512 µg/mL (≈ 1120 µM) in each case. Moreover, the MIC against Aspergillus flavus was found to be 512 µg/mL (≈ 1120 µM).
As for `OC(Cn1cncn1)(Cn1cncn1)c1ccc(F)cc1F` [FLUCONAZOLE], the MIC against Saccharomyces cerevisiae is 16 µg/mL (≈ 52.2 µM); against Pichia norvegensis, 4 µg/mL (≈ 13.1 µM); in the assay with Candida albicans it was 1 µg/mL (≈ 3.27 µM); against Cyberlindnera jadinii it was 8 µg/mL (≈ 26.1 µM); against Aspergillus flavus it was 256 µg/mL (≈ 836 µM).
With `CCn1cc(C(=O)O)c(=O)c2cc(F)c(N3CCNCC3)cc21` [NORFLOXACIN], the MIC in the assay with Staphylococcus aureus [1] is 1 µg/mL (≈ 3.13 µM); against Micrococcus luteus, 1 µg/mL (≈ 3.13 µM); in the assay on Bacillus it was 4 µg/mL (≈ 12.5 µM); against Pseudomonas aeruginosa it was 1 µg/mL (≈ 3.13 µM); in the assay on Salmonella typhi it was 1 µg/mL (≈ 3.13 µM); with Staphylococcus aureus [2], 8 µg/mL (≈ 25.1 µM). For the same molecule, the MIC against Escherichia coli worked out at 1 µg/mL (≈ 3.13 µM); against Bacillus subtilis it was 2 µg/mL (≈ 6.26 µM).
Consider `O=C(N[C@H](CO)[C@H](O)c1ccc([N+](=O)[O-])cc1)C(Cl)Cl` [CHLORAMPHENICOL], for which the MIC is 8 µg/mL (≈ 24.8 µM) against Micrococcus luteus; 32 µg/mL (≈ 99 µM) in the assay on Bacillus; 32 µg/mL (≈ 99 µM) against Salmonella typhi; 8 µg/mL (≈ 24.8 µM) against Staphylococcus aureus [2]; 32 µg/mL (≈ 99 µM) in the assay with Bacillus subtilis.
